Reference: ChEMBL document CHEMBL4265940, “Synthesis of scutellarein derivatives with antiproliferative activity and selectivity through the intrinsic pathway” (Eur J Med Chem, 2018)
Active and inactive are the calls of the source. The rule behind the calls is not given here.

Tests used:
A549 = test: Antiproliferative activity against human A549 cells after 72 hrs by MTT assay; assay type: functional, cell-based; conditions: A549, 72 h
How it was run: (§1)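 Log-phase tumour cells seeded and held 24 h at 37 °C in humidified 5% CO2, then exposed to test agents for 72 h. MTT (5 mg/mL stock) added for a further 4 h, formazan dissolved in DMSO with 10 min shaking at room temperature, optical density read, IC50 calculated.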

MCF7 [1] = test: Antiproliferative activity against human MCF7 cells after 72 hrs by MTT assay; assay type: functional, cell-based; conditions: MCF7, 72 h; how it was run: as §1
Bel-7402 = test: Antiproliferative activity against human Bel7402 cells after 72 hrs by MTT assay; assay type: functional, cell-based; conditions: Bel-7402, 72 h; how it was run: as §1
L02 = test: Cytotoxicity against human LO2 cells assessed as decrease in cell viability after 72 hrs by MTT assay; assay type: cell-based; conditions: L02, 72 h
How it was run: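 L-O2 normal human liver cells tested for growth inhibition by MTT. Formazan was dissolved in DMSO and optical density read. IC50 values were derived.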

MCF7 [2] = test: Cell cycle arrest in human MCF7 cells assessed as accumulation at G1 phase at 0.75 uM after 48 hrs by propidium iodide staining based flow cytometry (reference value: 41.49%); assay type: functional
MCF7 [3] = test: Cell cycle arrest in human MCF7 cells assessed as accumulation at G2/M phase at 0.75 uM after 48 hrs by propidium iodide staining based flow cytometry (reference value: 22.40%); assay type: functional
MCF7 [4] = test: Cell cycle arrest in human MCF7 cells assessed as accumulation at S phase at 0.75 uM after 48 hrs by propidium iodide staining based flow cytometry (reference value: 36.11%); assay type: functional
MCF7 [5] = test: Cell cycle arrest in human MCF7 cells assessed as accumulation at G1 phase at 1.5 uM after 48 hrs by propidium iodide staining based flow cytometry (reference value: 41.49%); assay type: functional
MCF7 [6] = test: Cell cycle arrest in human MCF7 cells assessed as accumulation at G2/M phase at 1.5 uM after 48 hrs by propidium iodide staining based flow cytometry (reference value: 22.40%); assay type: functional
MCF7 [7] = test: Cell cycle arrest in human MCF7 cells assessed as accumulation at S phase at 1.5 uM after 48 hrs by propidium iodide staining based flow cytometry (reference value: 36.11%); assay type: functional
MCF7 [8] = test: Cell cycle arrest in human MCF7 cells assessed as accumulation at G1 phase at 3 uM after 48 hrs by propidium iodide staining based flow cytometry (reference value: 41.49%); assay type: functional
MCF7 [9] = test: Cell cycle arrest in human MCF7 cells assessed as accumulation at G2/M phase at 3 uM after 48 hrs by propidium iodide staining based flow cytometry (reference value: 22.40%); assay type: functional
MCF7 [10] = test: Cell cycle arrest in human MCF7 cells assessed as accumulation at S phase at 3 uM after 48 hrs by propidium iodide staining based flow cytometry (reference value: 36.11%); assay type: functional
MCF7 [11] = test: Cell cycle arrest in human MCF7 cells assessed as accumulation at G1 phase after 48 hrs by propidium iodide staining based flow cytometry; assay type: functional
MCF7 [12] = test: Induction of apoptosis in human MCF7 cells assessed as viable cells at 0.75 uM after 48 hrs by Annexin V-FITC/PI staining based flow cytometry (reference value: 93.72%); assay type: functional; conditions: MCF7, 48 h, read-out: Activity
MCF7 [13] = test: Induction of apoptosis in human MCF7 cells assessed as early apoptotic cells at 0.75 uM after 48 hrs by Annexin V-FITC/PI staining based flow cytometry (reference value: 4.10%); assay type: functional
MCF7 [14] = test: Induction of apoptosis in human MCF7 cells assessed as late apoptotic cells at 0.75 uM after 48 hrs by Annexin V-FITC/PI staining based flow cytometry (reference value: 1.99%); assay type: functional
MCF7 [15] = test: Induction of apoptosis in human MCF7 cells assessed as necrotic cells at 0.75 uM after 48 hrs by Annexin V-FITC/PI staining based flow cytometry (reference value: 0.19%); assay type: functional
MCF7 [16] = test: Induction of apoptosis in human MCF7 cells assessed as viable cells at 1.5 uM after 48 hrs by Annexin V-FITC/PI staining based flow cytometry (reference value: 93.72%); assay type: functional; conditions: MCF7, 48 h, read-out: Activity
MCF7 [17] = test: Induction of apoptosis in human MCF7 cells assessed as early apoptotic cells at 1.5 uM after 48 hrs by Annexin V-FITC/PI staining based flow cytometry (reference value: 4.10%); assay type: functional
MCF7 [18] = test: Induction of apoptosis in human MCF7 cells assessed as late apoptotic cells at 1.5 uM after 48 hrs by Annexin V-FITC/PI staining based flow cytometry (reference value: 1.99%); assay type: functional
MCF7 [19] = test: Induction of apoptosis in human MCF7 cells assessed as necrotic cells at 1.5 uM after 48 hrs by Annexin V-FITC/PI staining based flow cytometry (reference value: 0.19%); assay type: functional
MCF7 [20] = test: Induction of apoptosis in human MCF7 cells assessed as viable cells at 3 uM after 48 hrs by Annexin V-FITC/PI staining based flow cytometry (reference value: 93.72%); assay type: functional; conditions: MCF7, 48 h, read-out: Activity
MCF7 [21] = test: Induction of apoptosis in human MCF7 cells assessed as early apoptotic cells at 3 uM after 48 hrs by Annexin V-FITC/PI staining based flow cytometry (reference value: 4.10%); assay type: functional
MCF7 [22] = test: Induction of apoptosis in human MCF7 cells assessed as late apoptotic cells at 3 uM after 48 hrs by Annexin V-FITC/PI staining based flow cytometry (reference value: 1.99%); assay type: functional
MCF7 [23] = test: Induction of apoptosis in human MCF7 cells assessed as necrotic cells at 3 uM after 48 hrs by Annexin V-FITC/PI staining based flow cytometry (reference value: 0.19%); assay type: functional
MCF7 [24] = test: Induction of apoptosis in human MCF7 cells after 48 hrs by Annexin V-FITC/PI staining based flow cytometry; assay type: functional, cell-based
MCF7 [25] = test: Induction of mitochondrial membrane depolarization in human MCF7 cells assessed as collapse of mitochondrial membrane potential at 0.75 uM after 48 hrs by JC-1 staining based flow cytometry (reference value: 1.61%); assay type: functional
How it was run: (§2)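 Log-phase MCF-7 cells treated at 0, 0.75, 1.5 and 3 µM for 48 h, washed with PBS, then stained with JC-1 in the dark per kit instructions. The percentage of cells with collapsed membrane potential was measured by flow cytometry relative to untreated control.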

MCF7 [26] = test: Induction of mitochondrial membrane depolarization in human MCF7 cells assessed as collapse of mitochondrial membrane potential at 1.5 uM after 48 hrs by JC-1 staining based flow cytometry (reference value: 1.61%); assay type: functional; how it was run: as §2
MCF7 [27] = test: Induction of mitochondrial membrane depolarization in human MCF7 cells assessed as collapse of mitochondrial membrane potential at 3 uM after 48 hrs by JC-1 staining based flow cytometry (reference value: 1.61%); assay type: functional; how it was run: as §2
MCF7 [28] = test: Induction of mitochondrial membrane depolarization in human MCF7 cells after 48 hrs by JC-1 staining based flow cytometry; assay type: functional, cell-based; how it was run: as §2
MCF7 [29] = test: Induction of apoptosis in human MCF7 cells assessed as upregulation of Bax after 48 hrs by Western blot analysis; assay type: functional, cell-based
How it was run: (§3)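 MCF-7 cells treated 48 h at 0, 0.75, 1.5 and 3 µM, lysed, and spun at 14000 g for 10 min at 4 °C. Protein was measured by BCA and 25 µg lysate run on 12% SDS-PAGE, then transferred to nitrocellulose and blocked with 5% milk. Blots were probed overnight at 4 °C with monoclonal antibodies to Bcl-2, Bax, cyto-c, caspase-9, caspase-3 and GAPDH, with ECL detection.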

MCF7 [30] = test: Induction of apoptosis in human MCF7 cells assessed as downregulation of Bcl-2 after 48 hrs by Western blot analysis; assay type: functional, cell-based; how it was run: as §3
MCF7 [31] = test: Induction of apoptosis in human MCF7 cells assessed as increase in cytochrome c release at 0.75 to 3 uM after 48 hrs by Western blot analysis; assay type: functional, cell-based; how it was run: as §3
MCF7 [32] = test: Induction of apoptosis in human MCF7 cells assessed as increase in caspase-9 level at 0.75 to 3 uM after 48 hrs by Western blot analysis; assay type: functional, cell-based; how it was run: as §3
MCF7 [33] = test: Induction of apoptosis in human MCF7 cells assessed as increase in caspase-3 level at 0.75 to 3 uM after 48 hrs by Western blot analysis; assay type: functional, cell-based; how it was run: as §3

## O=C(O)CCCc1ccc(N(CCCl)CCCl)cc1 [CHLORAMBUCIL]
A549
  IC50: > 50 µM
MCF7 [1]
  IC50: > 50 µM
Bel-7402
  IC50: > 50 µM
L02
  IC50: > 50 µM

## O=c1[nH]cc(F)c(=O)[nH]1 [FLUOROURACIL]
A549
  IC50: 2.05 µM
MCF7 [1]
  IC50: 27.9 µM
Bel-7402
  IC50: 18.7 µM

## O=C(OCCCOc1ccc(-c2cc(=O)c3c(O)c(O)c(O)cc3o2)cc1)c1ccc(N(CCCl)CCCl)cc1
A549
  IC50: > 50 µM
MCF7 [1]
  IC50: 1.5 µM
Bel-7402
  IC50: 7.96 µM
L02
  IC50: > 50 µM
MCF7 [2]
  Activity: 44.16%
MCF7 [3]
  Activity: 21.17%
MCF7 [4]
  Activity: 34.67%
MCF7 [5]
  Activity: 50.99%
MCF7 [6]
  Activity: 18.56%
MCF7 [7]
  Activity: 30.44%
MCF7 [8]
  Activity: 59.49%
MCF7 [9]
  Activity: 11.47%
MCF7 [10]
  Activity: 29.04%
MCF7 [11]
  Activity: Dose-dependent effect
MCF7 [12]
  viability at 0.75 µM: 83.8%
MCF7 [13]
  Activity: 12.07%
MCF7 [14]
  Activity: 3.92%
MCF7 [15]
  Activity: 0.17%
MCF7 [16]
  viability at 1.5 µM: 68.8%
MCF7 [17]
  Activity: 19.85%
MCF7 [18]
  Activity: 9.46%
MCF7 [19]
  Activity: 1.85%
MCF7 [20]
  viability at 3 µM: 31.5%
MCF7 [21]
  Activity: 38.48%
MCF7 [22]
  Activity: 26.73%
MCF7 [23]
  Activity: 3.26%
MCF7 [24]
  Activity: Dose-dependent effect
MCF7 [25]
  Activity: 19.61%
MCF7 [26]
  Activity: 43.48%
MCF7 [27]
  Activity: 64.8%
MCF7 [28]
  Activity: Dose-dependent effect
MCF7 [29]
  Activity: Dose-dependent effect
MCF7 [30]
  Activity: Dose-dependent effect
MCF7 [31]
  Activity: Active
MCF7 [32]
  Activity: Active
MCF7 [33]
  Activity: Active

## O=C(OCCCCOc1ccc(-c2cc(=O)c3c(O)c4c(cc3o2)OCCO4)cc1)c1ccc(N(CCCl)CCCl)cc1
A549
  IC50: > 50 µM
MCF7 [1]
  IC50: > 50 µM
Bel-7402
  IC50: 37.6 µM
L02
  IC50: > 50 µM

## O=C(OCCCOc1ccc(-c2cc(=O)c3c(O)c4c(cc3o2)OCCO4)cc1)c1ccc(N(CCCl)CCCl)cc1
A549
  IC50: 44.5 µM
MCF7 [1]
  IC50: 45 µM
Bel-7402
  IC50: > 50 µM
L02
  IC50: > 50 µM

## COc1cc2oc(-c3ccc(OCCCOC(=O)c4ccc(N(CCCl)CCCl)cc4)cc3)cc(=O)c2c(O)c1OC
A549
  IC50: > 50 µM
MCF7 [1]
  IC50: > 50 µM
Bel-7402
  IC50: 27.8 µM
L02
  IC50: > 50 µM

## O=C(OCCCCCOc1ccc(-c2cc(=O)c3c(O)c(O)c(O)cc3o2)cc1)c1ccc(N(CCCl)CCCl)cc1
A549
  IC50: 23.5 µM
MCF7 [1]
  IC50: 4.78 µM
Bel-7402
  IC50: 4.59 µM
L02
  IC50: > 50 µM

## O=C(OCCCCOc1ccc(-c2cc(=O)c3c(O)c(O)c(O)cc3o2)cc1)c1ccc(N(CCCl)CCCl)cc1
A549
  IC50: 21.5 µM
MCF7 [1]
  IC50: 3.55 µM
Bel-7402
  IC50: 9.07 µM
L02
  IC50: > 50 µM

## COc1cc2oc(-c3ccc(OCCCCCOC(=O)c4ccc(N(CCCl)CCCl)cc4)cc3)cc(=O)c2c(O)c1OC
A549
  IC50: > 50 µM
MCF7 [1]
  IC50: > 50 µM
Bel-7402
  IC50: 32.5 µM
L02
  IC50: > 50 µM

## O=C(OCCCCCOc1ccc(-c2cc(=O)c3c(O)c4c(cc3o2)OCCO4)cc1)c1ccc(N(CCCl)CCCl)cc1
A549
  IC50: > 50 µM
MCF7 [1]
  IC50: 34.7 µM
Bel-7402
  IC50: 45.7 µM
L02
  IC50: > 50 µM

## COc1cc2oc(-c3ccc(OCCCCOC(=O)c4ccc(N(CCCl)CCCl)cc4)cc3)cc(=O)c2c(O)c1OC
A549
  IC50: 47.3 µM
MCF7 [1]
  IC50: > 50 µM
Bel-7402
  IC50: 25.7 µM
L02
  IC50: > 50 µM
